Data as given in ChEMBL document CHEMBL3286357, “Design, synthesis and pharmacological evaluation of novel substituted quinoline-2-carboxamide derivatives as human dihydroorotate dehydrogenase (hDHODH) inhibitors and anticancer agents” (Eur J Med Chem, 2014).

Experiments:
[1] = Retention time of compound by HPLC analysis; format: physicochemical
A-375 [2] = test: Antiproliferative activity against human A375 cells at 0.01 ug/ml for 24 hrs by MTT assay; format: functional; settings: A-375, 24 h
Summary of the method: (§1)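 HEP-3B or A-375 cells were grown in DMEM with 10% FBS, 5% HBSS, penicillin, streptomycin and amphotericin B at 37 C and 5% CO2. Cells were seeded at 2 × 10^4 per well and preincubated for 24 h. They were then exposed to ten 1:3 serial dilutions from a top concentration of 100, made from 2% DMSO stocks. MTT was added for 3 h, formazan was dissolved in DMSO, and A550 was read. Wells were run in triplicate across three independent experiments. IC50 came from dose-response curves.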

A-375 [3] = test: Antiproliferative activity against human A375 cells at 0.02 ug/ml for 24 hrs by MTT assay; format: functional; settings: A-375, 24 h; summary of the method: as §1
A-375 [4] = test: Antiproliferative activity against human A375 cells at 0.05 ug/ml for 24 hrs by MTT assay; format: functional; settings: A-375, 24 h; summary of the method: as §1
A-375 [5] = test: Antiproliferative activity against human A375 cells at 0.14 ug/ml for 24 hrs by MTT assay; format: functional; settings: A-375, 24 h; summary of the method: as §1
A-375 [6] = test: Antiproliferative activity against human A375 cells at 0.41 ug/ml for 24 hrs by MTT assay; format: functional; settings: A-375, 24 h; summary of the method: as §1
A-375 [7] = test: Antiproliferative activity against human A375 cells at 1.23 ug/ml for 24 hrs by MTT assay; format: functional; settings: A-375, 24 h; summary of the method: as §1
A-375 [8] = test: Antiproliferative activity against human A375 cells at 3.7 ug/ml for 24 hrs by MTT assay; format: functional; settings: A-375, 24 h; summary of the method: as §1
A-375 [9] = test: Antiproliferative activity against human A375 cells at 11.11 ug/ml for 24 hrs by MTT assay; format: functional; settings: A-375, 24 h; summary of the method: as §1
A-375 [10] = test: Antiproliferative activity against human A375 cells at 33.33 ug/ml for 24 hrs by MTT assay; format: functional; settings: A-375, 24 h; summary of the method: as §1
A-375 [11] = test: Antiproliferative activity against human A375 cells at 100 ug/ml for 24 hrs by MTT assay; format: functional; settings: A-375, 24 h; summary of the method: as §1
[12] = Antiproliferative activity against human Hep3B cells at 0.01 ug/ml for 24 hrs by MTT assay; format: functional, Hep 3B2; summary of the method: as §1
[13] = Antiproliferative activity against human Hep3B cells at 0.02 ug/ml for 24 hrs by MTT assay; format: functional, Hep 3B2; summary of the method: as §1
[14] = Antiproliferative activity against human Hep3B cells at 0.05 ug/ml for 24 hrs by MTT assay; format: functional, Hep 3B2; summary of the method: as §1
[15] = Antiproliferative activity against human Hep3B cells at 0.14 ug/ml for 24 hrs by MTT assay; format: functional, Hep 3B2; summary of the method: as §1
[16] = Antiproliferative activity against human Hep3B cells at 0.41 ug/ml for 24 hrs by MTT assay; format: functional, Hep 3B2; summary of the method: as §1
[17] = Antiproliferative activity against human Hep3B cells at 1.23 ug/ml for 24 hrs by MTT assay; format: functional, Hep 3B2; summary of the method: as §1
[18] = Antiproliferative activity against human Hep3B cells at 3.7 ug/ml for 24 hrs by MTT assay; format: functional, Hep 3B2; summary of the method: as §1
[19] = Antiproliferative activity against human Hep3B cells at 11.11 ug/ml for 24 hrs by MTT assay; format: functional, Hep 3B2; summary of the method: as §1
[20] = Antiproliferative activity against human Hep3B cells at 33.33 ug/ml for 24 hrs by MTT assay; format: functional, Hep 3B2; summary of the method: as §1
[21] = Antiproliferative activity against human Hep3B cells at 100 ug/ml for 24 hrs by MTT assay; format: functional, Hep 3B2; summary of the method: as §1
A-375 (human melanoma) = test: Antiproliferative activity against human A375 cells for 24 hrs by MTT assay; settings: A-375, 24 h
HEP-3B (human hepatoma) = test: Antiproliferative activity against human Hep3B cells for 24 hrs by MTT assay
[22] = target: Dihydroorotate dehydrogenase (quinone), mitochondrial (Homo sapiens, UniProt Q02127); test: Inhibition of recombinant human DHODH activity after 20 mins by DCIP dye based colorimetric analysis in presence of 1 mM L-dihydroorotate and 0.1 mM CqD
Dihydroorotate dehydrogenase (quinone), mitochondrial, sequence (Q02127 whole entry): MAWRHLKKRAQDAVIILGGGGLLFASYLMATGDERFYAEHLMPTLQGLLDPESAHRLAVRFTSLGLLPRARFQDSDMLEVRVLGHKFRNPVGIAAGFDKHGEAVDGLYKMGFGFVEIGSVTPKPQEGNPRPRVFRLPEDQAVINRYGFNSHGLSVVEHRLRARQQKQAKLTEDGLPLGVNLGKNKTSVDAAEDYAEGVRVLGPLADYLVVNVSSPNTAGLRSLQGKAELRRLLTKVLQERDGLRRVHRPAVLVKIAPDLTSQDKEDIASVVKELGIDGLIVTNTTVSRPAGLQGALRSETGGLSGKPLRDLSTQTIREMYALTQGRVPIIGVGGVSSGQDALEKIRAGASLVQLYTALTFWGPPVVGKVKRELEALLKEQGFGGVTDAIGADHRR

Compound	Retention_time [1] [min]	inhibition at 0.01 µg/mL (A-375 [2]) [%]	inhibition at 0.02 µg/mL (A-375 [3]) [%]	inhibition at 0.05 µg/mL (A-375 [4]) [%]	inhibition at 0.14 µg/mL (A-375 [5]) [%]	inhibition at 0.41 µg/mL (A-375 [6]) [%]	inhibition at 1.23 µg/mL (A-375 [7]) [%]	inhibition at 3.7 µg/mL (A-375 [8]) [%]	inhibition at 11.11 µg/mL (A-375 [9]) [%]	inhibition at 33.33 µg/mL (A-375 [10]) [%]	inhibition at 100 µg/mL (A-375 [11]) [%]	inhibition at 0.01 µg/mL [12] [%]	inhibition at 0.02 µg/mL [13] [%]	inhibition at 0.05 µg/mL [14] [%]	inhibition at 0.14 µg/mL [15] [%]	inhibition at 0.41 µg/mL [16] [%]	inhibition at 1.23 µg/mL [17] [%]	inhibition at 3.7 µg/mL [18] [%]	inhibition at 11.11 µg/mL [19] [%]	inhibition at 33.33 µg/mL [20] [%]	other results
COc1ccc2nc(C(=O)Nc3ccc(-c4ccccc4)cc3)c(C)c(O)c2c1	6.4	0.13	0.56	1.98	3.05	7.62	18.7	27.2	36.2	46.2	66.9	0.35	0.96	1.23	3.52	7.58	14.2	23.5	36.2	48.4	inhibition at 100 µg/mL [21]: 79.3%; IC50 (A-375 (human melanoma)): 18.1 µM; IC50 (HEP-3B (human hepatoma)): 50.6 µM; IC50 [22]: 2.28 µM
Cc1ccc2nc(C(=O)Nc3c(F)cc(-c4cccc(F)c4)cc3F)c(C)c(O)c2c1	8.8	0.1	0.38	0.96	1.06	1.35	3.04	16.2	17.9	26.5	56.4	0.22	0.98	1.52	2.34	5.25	11.2	19.2	25.5	37.3	inhibition at 100 µg/mL [21]: 68.3%; IC50 (A-375 (human melanoma)): > 100 µM; IC50 (HEP-3B (human hepatoma)): 90.5 µM
CCc1ccc2nc(C(=O)Nc3c(F)cc(-c4cccc(F)c4)cc3F)c(C)c(O)c2c1	6.3	-0.35	-0.12	0.68	1.57	3.56	12.2	17.9	26.4	28.4	47.2	0.74	2.05	5.62	11.2	16.2	23.5	31.2	46.3	56.3	inhibition at 100 µg/mL [21]: 63.2%; IC50 (A-375 (human melanoma)): 15.8 µM; IC50 (HEP-3B (human hepatoma)): 8.13 µM; IC50 [22]: 3.21 µM
CCOc1ccc2nc(C(=O)Nc3c(F)cc(-c4cccc(F)c4)cc3F)c(C)c(O)c2c1	7.2	0.23	0.68	1.02	1.54	2.05	2.96	4.56	15.3	16.3	37.9	-0.5	-0.32	-0.04	0.01	0.26	1.03	1.56	2.03	11.2	inhibition at 100 µg/mL [21]: 33.2%; IC50 (A-375 (human melanoma)): > 100 µM; IC50 (HEP-3B (human hepatoma)): > 100 µM
Cc1c(C(=O)Nc2c(F)cc(-c3cccc(F)c3)cc2F)nc2ccc(C(F)(F)F)cc2c1O	7	0.16	1.28	3.47	9.37	16.5	21.2	34.3	46.3	61.3	95.2	-0.33	0.06	1.35	2.65	9.38	15.3	31.2	36.2	45.2	inhibition at 100 µg/mL [21]: 68.4%; IC50 (A-375 (human melanoma)): 29.9 µM; IC50 (HEP-3B (human hepatoma)): 12.6 µM; IC50 [22]: 6.09 µM
Cc1ccc2nc(C(=O)Nc3c(F)cc(-c4cccc(F)c4)cc3F)c(C)c(C(=O)O)c2c1	7	-1.05	0.02	0.35	0.98	1.53	3.65	9.25	19.2	26.3	37.3	0.36	1.05	2.11	6.34	15.2	21.3	31.3	35.6	41.2	inhibition at 100 µg/mL [21]: 75.2%; IC50 (A-375 (human melanoma)): 31.6 µM; IC50 (HEP-3B (human hepatoma)): 26 µM
CCOc1ccc2nc(C(=O)Nc3c(F)cc(-c4cccc(F)c4)cc3F)c(C)c(C(=O)O)c2c1	6.8	0.3	1.02	1.96	3.05	11.2	26.6	35.2	48.3	51.2	72.3	-0.12	0.05	0.98	2.06	5.34	17.9	26.5	33.2	38.6	inhibition at 100 µg/mL [21]: 65.3%; IC50 (A-375 (human melanoma)): 5.8 µM; IC50 (HEP-3B (human hepatoma)): 14.9 µM; IC50 [22]: 2.83 µM
Cc1c(C(=O)Nc2c(F)cc(-c3cccc(F)c3)cc2F)nc2ccc(OC(F)(F)F)cc2c1C(=O)O	6.9	-0.11	0.95	1.06	3.06	15.2	24.4	37.9	42.4	53.1	68.8	0.45	1.22	3.05	7.28	15.3	21.2	29.8	37.3	46.2	inhibition at 100 µg/mL [21]: 75.3%; IC50 (A-375 (human melanoma)): 4.8 µM; IC50 (HEP-3B (human hepatoma)): 22 µM; IC50 [22]: 1.5 µM
Cc1c(C(=O)Nc2c(F)cc(-c3cccc(F)c3)cc2F)nc2ccc(C(F)(F)F)cc2c1C(=O)O	6.8	0.12	0.37	1.04	2.56	7.82	18.3	27.8	45.4	51	61.3	0.2	1.15	1.68	2.13	6.42	17.2	21.3	31.2	43.3	inhibition at 100 µg/mL [21]: 72.3%; IC50 (A-375 (human melanoma)): 7.57 µM; IC50 (HEP-3B (human hepatoma)): 42.8 µM; IC50 [22]: 3.44 µM
